Among the data in ChEMBL document CHEMBL1154295, “Potent and selective steroidal inhibitors of 17beta-hydroxysteroid dehydrogenase type 7, an enzyme that catalyzes the reduction of the key hormones estrone and dihydrotestosterone” (J Med Chem, 2009) are inhibition and IC50 values, retold here.

Calls of active or inactive are those of the source. No cut-off for these calls is given here.

A word on the inhibition: it is how much of the control response was suppressed. For orientation: IC50 means the midpoint of a concentration-inhibition curve.

Experiment [1] addresses T1, 3-keto-steroid reductase/17-beta-hydroxysteroid dehydrogenase 7 (Homo sapiens) (UniProt P56937).
T1 sequence (whole entry): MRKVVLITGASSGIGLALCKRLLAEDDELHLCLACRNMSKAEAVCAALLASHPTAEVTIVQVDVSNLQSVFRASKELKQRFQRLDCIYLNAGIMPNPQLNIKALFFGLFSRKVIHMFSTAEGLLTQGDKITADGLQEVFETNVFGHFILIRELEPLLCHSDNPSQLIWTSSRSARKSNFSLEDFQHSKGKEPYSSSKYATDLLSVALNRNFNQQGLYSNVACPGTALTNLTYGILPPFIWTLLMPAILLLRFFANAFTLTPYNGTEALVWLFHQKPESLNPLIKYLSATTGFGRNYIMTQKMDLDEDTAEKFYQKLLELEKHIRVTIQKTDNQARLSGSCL
Description: Inhibition of human 17beta-HSD7 expressed in HEK293 cells assessed as inhibition of reduction of [14C]dihydrotestosterone into [14C]5alpha-androstane-3beta,17beta-diol at 3 uM after 18 hrs. The class given is cell-based. In short, it runs like this: (§1)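 Intact HEK-293 cells stably overexpressing h17β-HSD7 (pCMV-neo, G-418 selected) were plated at 500 000 cells/well in MEM with 10% fetal calf serum at 37 °C. Fresh medium received 15 000 cpm (~150 nM) [4-14C]-DHT plus ethanolic inhibitor, and cells were incubated 18 h. Steroids were extracted twice with diethyl ether. Assays were done in duplicate.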

Experiment [2] deals with T1, 3-keto-steroid reductase/17-beta-hydroxysteroid dehydrogenase 7 (Homo sapiens). The settings on record: HEK293, at 0.3 µM.
A further experiment deals with HEK293. Description: Inhibition of human 17beta-HSD5 expressed in HEK293 cells assessed as inhibition of conversion of [14C]4-androstene-3,17-dione to [14C]testosterone at 0.3 uM after 20 hrs. The format is cell-based. A digest of the protocol: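 Intact HEK-293 cells stably transfected with pCMV-neo-h17β-HSD5 were plated at 500 000 cells/well. They were incubated with 15 000 cpm [4-14C]-Δ4-dione and inhibitor in ethanol (0.3 or 3 μM) for 20 h at 37 °C, 5% CO2, in triplicate. Steroids were then extracted, separated and quantified.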

Experiment [3] deals with T2, 17-beta-hydroxysteroid dehydrogenase type 1 (Homo sapiens) (UniProt P14061).
T2 sequence (whole entry): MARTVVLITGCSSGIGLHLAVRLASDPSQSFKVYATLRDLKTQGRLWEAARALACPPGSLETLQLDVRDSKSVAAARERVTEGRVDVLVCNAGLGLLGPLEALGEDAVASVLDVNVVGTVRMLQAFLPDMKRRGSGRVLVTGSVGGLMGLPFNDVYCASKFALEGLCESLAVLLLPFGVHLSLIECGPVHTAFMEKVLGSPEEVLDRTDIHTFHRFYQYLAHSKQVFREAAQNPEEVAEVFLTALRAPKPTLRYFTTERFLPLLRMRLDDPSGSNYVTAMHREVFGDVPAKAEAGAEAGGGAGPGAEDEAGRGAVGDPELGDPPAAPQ
The experiment can be described thus: Inhibition of human 17beta-HSD1 expressed in HEK293 cells assessed as inhibition of reduction of [14C]estrone into [14C]estradiol at 0.1 uM. The class given is cell-based. In short, it runs like this:
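Enzyme source: sonicated HEK-293 cells transfected with the h17β-HSD1 gene. Inhibitor was dissolved in ethanol and tested at final concentrations of 0.1 and 1 μM. The [14C]-E1 to [14C]-E2 assay was run as in an earlier report.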

Experiment [4] concerns the target T3, 3-oxo-5-alpha-steroid 4-dehydrogenase 1 (Homo sapiens) (UniProt P18405).
T3 sequence (whole entry): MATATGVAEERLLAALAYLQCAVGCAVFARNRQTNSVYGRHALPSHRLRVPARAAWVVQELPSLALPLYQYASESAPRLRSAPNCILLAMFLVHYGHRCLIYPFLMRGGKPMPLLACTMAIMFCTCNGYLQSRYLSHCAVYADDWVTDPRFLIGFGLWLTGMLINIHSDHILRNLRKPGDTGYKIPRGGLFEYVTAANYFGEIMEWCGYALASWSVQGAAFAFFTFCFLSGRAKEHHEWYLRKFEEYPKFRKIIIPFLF
The experiment can be described thus: Inhibition of human 5alpha reductase 1 expressed in HEK293 cells assessed as inhibition of conversion of [14C]4-androstene-3,17-dione to [14C]5R-androstane-3,17-dione at 0.3 uM after 1 hr. The format is cell-based. In short, it runs like this:
(§2)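 Intact HEK-293 cells transfected with pCMV-neo-h5α-reductase type 1 or type 2 were plated at 500 000 cells/well at 37 °C. They were incubated with 15 000 cpm [14C]-Δ4-dione and inhibitor (final 0.3 or 3 μM), in duplicate, for 1 h (type 1) or 3 h (type 2). Steroids were extracted and separated by TLC (toluene/EtOAc 4:1). Radioactivity gave % transformation and % inhibition.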

Experiment [5] concerns the target T4, 3-oxo-5-alpha-steroid 4-dehydrogenase 2 (Homo sapiens) (UniProt P31213).
T4 sequence (whole entry): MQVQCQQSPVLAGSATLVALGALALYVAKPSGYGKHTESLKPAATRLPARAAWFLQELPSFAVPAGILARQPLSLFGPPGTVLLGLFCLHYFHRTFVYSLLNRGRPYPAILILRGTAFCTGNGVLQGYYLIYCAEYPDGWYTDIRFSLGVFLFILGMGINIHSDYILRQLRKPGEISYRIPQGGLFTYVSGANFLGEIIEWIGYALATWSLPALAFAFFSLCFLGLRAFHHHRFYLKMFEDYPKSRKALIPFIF
Description: Inhibition of human 5alpha reductase 2 expressed in HEK293 cells assessed as inhibition of conversion of [14C]4-androstene-3,17-dione to [14C]5R-androstane-3,17-dione at 0.3 uM after 3 hrs. The class given is cell-based. A digest of the protocol:
as §2

Experiment [6] deals with T5, 3-keto-steroid reductase/17-beta-hydroxysteroid dehydrogenase 7 (Homo sapiens, UniProt P56937).
T5 sequence (P56937 whole entry): T1 sequence (whole entry)
Description: Inhibition of human 17beta-HSD7 expressed in HEK293 cells assessed as inhibition of reduction of [14C]estrone into [14C]estradiol after 7 hrs. The format is cell-based. In short, it runs like this:
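Intact HEK-293 cells stably overexpressing h17β-HSD7 were plated at 500 000 cells/well in MEM/10% FCS at 37 °C. Fresh medium received 15 000 cpm (~150 nM, below Km) [4-14C]-estrone plus ethanolic inhibitor for 7 h. Steroids were extracted with diethyl ether. Screening used two inhibitor concentrations in duplicate or triplicate and is reported as % inhibition of E1→E2.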

Experiment [7] concerns the target T1, 3-keto-steroid reductase/17-beta-hydroxysteroid dehydrogenase 7 (Homo sapiens). Description: Inhibition of human 17beta-HSD7 expressed in HEK293 cells assessed as inhibition of reduction of [14C]dihydrotestosterone into [14C]5alpha-androstane-3beta,17beta-diol at 0.3 uM after 18 hrs. The class given is cell-based. In short, it runs like this: as §1
Experiment [8] shares this target. The settings on record: HEK293, at 3 µM.

As to `CCCCCCCN(C)C1CC[C@H]2[C@@H]3CC[C@H]4NC(=O)CC[C@]4(C)[C@H]3CC[C@]12C` (some centres undefined), in experiment [1], the inhibition amounted to 69%.
For the compound `CCCCCCCN(C(=O)c1ccc(F)cc1)[C@H]1CC[C@H]2[C@@H]3CC[C@H]4N(C)C(=O)CC[C@]4(C)[C@H]3CC[C@]12C`, the inhibition was found to be 69% in [1] and 84% in experiment [2].
`CC1(C)CC[C@@]2(CC[C@H]3[C@@H]4CC[C@H]5NC(=O)CC[C@]5(C)[C@H]4CC[C@@]32C)OC1=O`: the inhibition in the experiment on HEK293 worked out at 90%; in experiment [1], 69%. Also, the inhibition result in [3], in experiment [4] and in [5] was “inactive” in each case.
Consider `CCCCCCCN(C)[C@H]1CC[C@H]2[C@@H]3CC[C@H]4N(C)C(=O)CC[C@]4(C)[C@H]3CC[C@]12C`, for which the inhibition result in experiment [5] is “inactive”. Moreover, in experiment [6], the IC50 was found to be 0.189 µM. Further, in [1], the inhibition was determined as 69%.
For the compound `CN1C(=O)CC[C@]2(C)[C@H]3CC[C@@]4(C)[C@@H](CC[C@@]45CCC(C)(C)C(=O)O5)[C@@H]3CC[C@@H]12`, the values for the inhibition (in the experiment with HEK293; in experiment [1]) were 90% and 69%, respectively. The inhibition entry in experiment [3] was “inactive”. Also, the inhibition entry in [4] is “Active”. Moreover, the IC50 in [6] came out at 0.116 µM.
Take `CCCCCCCN(C(=O)c1c(F)cccc1F)[C@H]1CC[C@H]2[C@@H]3CC[C@H]4N(C)C(=O)CC[C@]4(C)[C@H]3CC[C@]12C`: the inhibition was 69% in [1] and 84% in [2].
Turning to `CCCCCCCN(C=O)[C@H]1CC[C@H]2[C@@H]3CC[C@H]4N(C)C(=O)CC[C@]4(C)[C@H]3CC[C@]12C`, the results for the inhibition in experiment [1] and in [2] were 69% and 94%, respectively.
For the compound `CCCCCCCCCCN(C=O)C1CC[C@H]2[C@@H]3CC[C@H]4N(C)C(=O)CC[C@]4(C)[C@H]3CC[C@]12C` (some centres undefined), in experiment [6], the IC50 worked out at 0.195 µM. The inhibition in [1] was found to be 69%; in experiment [7] it was 49%.
Regarding `CC1(C)CC[C@@]2(CC[C@H]3[C@@H]4CCc5cc(C(=O)Oc6ccccc6)ccc5[C@H]4CC[C@@]32C)OC1=O`, the inhibition in [2] came to 14%; in experiment [8], 28.6%.
As for `CCCCCCCCCCN(C=O)C1CC[C@H]2[C@@H]3CC[C@H]4NC(=O)CC[C@]4(C)[C@H]3CC[C@]12C` (some centres undefined), the inhibition in experiment [1] is 69%.
Turning to `C[C@]12CC[C@](O)(Cc3ccccc3)C[C@@H]1CC[C@@H]1[C@@H]2CC[C@]2(C)C(=O)CC[C@@H]12`, the inhibition in experiment [2] came out at 19.3%; in experiment [8] it was 22.2%.
For `CCCCCCCN(CCCC)[C@H]1CC[C@H]2[C@@H]3CC[C@H]4N(C)C(=O)CC[C@]4(C)[C@H]3CC[C@]12C`, in [5], the inhibition entry is “inactive”. The inhibition in [1] worked out at 69%; in [2], 76%.
For `CC(C)(C)NC(=O)[C@H]1CC[C@H]2[C@@H]3CC[C@H]4NC(=O)C=C[C@]4(C)[C@H]3CC[C@]12C`, the results for the inhibition in [2] and in [8] were 3.7% and 5.4%, respectively.
For `CCC1(CC)CC[C@@]2(CC[C@H]3[C@@H]4CCc5cc(O)ccc5[C@H]4CC[C@@]32C)OC1=O`, in that order: 15.2% and 39.6%.
For `CN1C(=O)CC[C@]2(C)[C@H]3CC[C@]4(C)[C@@H](N5CCCC5=O)CC[C@H]4[C@@H]3CC[C@@H]12`, in that order: 15.3% and 15.1%.
Consider `O=c1oc2cc(O)ccc2c2oc3cc(O)ccc3c12`, for which the inhibition came to 5.5% in [2] and 2.3% in [8].
Take `C#C[C@]1(O)CC[C@H]2[C@@H]3CCc4cc(O)ccc4[C@H]3CC[C@@]21C`: the inhibition in experiment [2] was found to be 8.3%; in experiment [8], 3.4%.
Consider `CC1(C)CC[C@@]2(CC[C@H]3[C@@H]4CCC5CC(=O)CC[C@]5(C)[C@H]4CC[C@@]32C)OC1=O` (some centres undefined), for which the inhibition in experiment [2] amounted to 2.2%; in experiment [8] it was 26.4%.
With `CCCCCN(C(=O)CCCC)[C@H]1CC[C@H]2[C@@H]3CC[C@H]4N(C)C(=O)CC[C@]4(C)[C@H]3CC[C@]12C`, the inhibition in experiment [2] amounted to 27.3%; in experiment [8] it was 79.7%.
Consider `C[C@]12CC[C@@H]3c4ccc(O)cc4CC[C@H]3[C@@H]1CC[C@@]21CCCC(=O)O1`, for which the inhibition in experiment [2] stood at 0%; in experiment [8] it was 13.8%.
For the compound `CC1=C(c2ccc(OC(=O)C(C)(C)C)cc2)[C@H](c2ccc(OCCN3CCCCC3)cc2)Oc2cc(OC(=O)C(C)(C)C)ccc21`, the inhibition in experiment [2] and in [8] was 0% throughout.
